# From PubChem
# Vif inh – blocks HIV Vif function. inhibition, % at 7.49 µM. HEK293T cells, Vif self-association by quenched fluorescence, imaging, 24 h. AID 602346. actives 0.35% (n = 340,000); in the data active means inhibition above about 50%, passing the limit was not always enough
# S100A4 inh HTS – blocks human S100A4 binding to myosin IIA peptide; inhibition, % at 10.7 µM; P26447; actives 0.14% (n = 360,000); S100A4/TAMRA-MyoIIA peptide fluorescence polarization;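 active means mean inhibition of at least 70% across replicates, with every replicate also reaching that level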
# Target sequence (P26447 whole entry, looked up): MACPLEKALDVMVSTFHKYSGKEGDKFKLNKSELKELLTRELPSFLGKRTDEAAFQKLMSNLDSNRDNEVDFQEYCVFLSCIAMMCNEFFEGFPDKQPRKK
#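 System – human S100A4 monomer protein, biochemical binding assay · Buffer or medium – Calcium-containing HEPES buffer, pH 7.2 · Timing – 5 min between mix addition and reading · Also added – TAMRA-labelled myosin IIA heavy-chain peptide probe, 5 nM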
# rRNA inh HTS – inhibits bacterial ribosomal RNA function over humanized ribosomes | E. coli WT GFP vs humanized-ribosome RFP mutants, fluorescence, 24 h; active compounds read low; DMSO median 0, no signal -100 | GFP signal change (wild-type ribosome), % (test concentration not listed) | actives 1.6% (n = 350,000);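 active means significant combined selectivity score with lowered wild-type GFP, culture density cut under 30%, mutant RFP and density less affected; inactive means any of these conditions unmet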
# FN deposit inh – fibronectin deposition inhibition | AH1F fibroblasts, Alexa488-fibronectin deposition fluorescence, overnight | inhibition, % at 12.6 µM | actives 0.086% (n = 350,000);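 active means mean inhibition across replicates of 30% or more, regardless of how many single replicates reach that level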;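 further: positive control wells lacked labelled fibronectin entirely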
#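 Material – AH1F fibroblast monolayer, labelled fibronectin deposition · Reagent – labelled fibronectin 24 nM · Timing – 1 h adhesion, overnight exposure · Measured by – fluorescence at 485 nm excitation, 525 nm emission · Read-out – inhibition of fibronectin deposition signal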
# Env fusion inh – HIV envelope-mediated fusion inhibition; HeLa-JRFL Env/CEM21 cell fusion, luciferase; inhibition, % at 12.3 µM; actives 1.1% (n = 360,000); AID 651610;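 active means mean replicate inhibition score of at least 50 and every replicate individually at or above 50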;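 further: 0% = plate neutral controls and 100% = maraviroc near 300 nM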
# miR-122 sensor – miR-122 inhibition in Huh7 cells; Huh7 miR-122 Renilla luciferase sensor, 48 h; neutral wells = 0, positive control = 100; activation (reporter increase), % at 12.5 µM; actives 0.3% (n = 340,000);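 active means mean replicate activation score at least 90 and every replicate individually at or above 90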;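 further: higher luciferase means less miR-122 activity so hits act as miR-122 inhibitors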
# Starred values were filed as active, the others as inactive; ? = inconclusive; . = no result shown; ! = a repeat was not active; [ ] = dose if it differs, or a comment. This is a sample that favours compounds with a hit; in the whole collection about 2.6% have one here.
SMILES,Vif inh,S100A4 inh HTS,rRNA inh HTS,FN deposit inh,Env fusion inh,miR-122 sensor
CN(C)S(=O)(=O)c1cccc(NC(=O)COc2ccccc2C(=O)Nc2ccccc2)c1,.,-2,4,6,.,-2
CCOc1ccc(OCC)c(NC(=O)CSc2nc3cccnc3n2C)c1,-14,-2,-33*,5,23,-9
CO[C@H]1CN(C)C(=O)c2cc(NS(=O)(=O)CC(F)(F)F)ccc2OC[C@@H](C)N(Cc2nccs2)C[C@H]1C,.,.,-2,1,-4[16.7 µM],.
CCOC(=O)c1sc(NC(=O)C2CCCCC2)nc1C,-9,1,-30*,5,-74,.
COC(=O)[C@H](Cc1ccccc1)N1CC2=C[C@@H](C3CC3)n3c(=O)n(C)c(=O)n3[C@H]2[C@@H]1[C@@H](O)Cc1ccccc1,.,-64,.,.,-3[16.7 µM],.
C/C=C/c1ccc(C2[C@H]3CNC[C@@H]2N3S(=O)(=O)c2ccccc2C)cc1 (stereo not given in full),.,101*!,-2,-5,.,.
CCN(Cc1ccccc1)S(=O)(=O)c1cc(C(=O)c2c(N)n(C)c(=O)n(C)c2=O)ccc1OC,21,-6,-37*,.,0,.
Cc1cccc(Nc2ccc([N+](=O)[O-])cc2C(=O)O)c1,-1,-1,-6,-2,.,.
CN1CCN(c2ccc(NC(=O)c3sc4ccccc4c3Cl)cc2)CC1,-5,2,-25*,7,-65,4
CCN(CC)C(=O)c1sc2nc(-c3cccs3)cc(-c3cccs3)c2c1N,83*,0,2,2,15,0
COC(=O)C1=C(C)NC(C)=C(C(=O)OC)C1C(=O)OCC(=O)NC1CCCCC1C (stereo not given),.,-8,4,5,68*,-1
O=C(NC1CCc2ccccc21)C1CCN(S(=O)(=O)c2ccc(Cl)cc2)CC1 (stereo not given),8,.,.,.,.,.
COc1ccc2c3c(n(C)c2c1)[C@H](CO)N(C(=O)c1ccccc1)CC31CCN(C(=O)c2ccccc2)CC1,.,73*,-4,8,.,.
CC1=C(O)C(=O)OC1c1c(Cl)cccc1Cl (stereo not given),10,0,-29*,-2,5,-8
COCCCNC(=O)C[C@H]1C[C@@]2(C(=O)OC)C(=C[C@H](C(C)(C)C)O[C@@H]2C)N(CCc2ccc(OC)c(OC)c2)C1=O,.,-13,-2,4,-29,.
COC(=O)c1cc2c(c3c4cc(F)ccc4n(S(=O)(=O)c4ccccc4)c13)C(=O)N(Cc1ccc(C(F)(F)F)cc1)C2,.,-5,5,3,19,.
CC1N(C)c2cc(NC(=O)c3ccco3)c(P(=O)(Nc3ccc([N+](=O)[O-])cc3)N3CCOCC3)cc2C1(C)C (stereo not given),-15,-67,-36,15,22,.
O=C(C1CCOCC1)N1C[C@@H]2[C@H](c3ccccc31)[C@H](CO)N2C(=O)Nc1cccc(F)c1,.,-7,3,-21,.,-10[16.7 µM]
C(/C=C/c1ccccn1)=C\c1ccccc1,20,4,-6,-2,-179,.
CCC(=O)N1CC2(CCN(Cc3ccncc3)CC2)c2c(n(C)c3cc(OC)ccc23)[C@H]1CO,.,.,1,.,.,.
Cc1noc(C)c1S(=O)(=O)Nc1ccc2c(c1)C(=O)N([C@@H](C)CO)C[C@H](C)[C@H](CN(C)S(=O)(=O)c1c(C)noc1C)O2,.,.,-1,.,-6[16.7 µM],5[16.7 µM]
O=C(C[C@@H]1C[C@@H]2c3cc(NC(=O)Nc4ccc(C(F)(F)F)cc4)ccc3O[C@@H]2[C@@H](CO)O1)NC1CCCCC1,.,0,-4,.,?,-5[16.7 µM]
COc1ccc2c3c(n(C)c2c1)[C@H](CO)N(C(=O)Nc1c(C)noc1C)CC31CCN(CC2CC2)CC1,.,11,6,.,.,.
Cc1cc(N(C)C)ccc1N=Nc1ccc(N)cc1,2,2,-51*,-8,-246,-13
OC[C@H]1[C@@H](c2ccc(-c3ccccc3)cc2)[C@@H]2CN(Cc3ccccn3)CCCCN12,.,2,2,.,.,33[16.7 µM]
SMILES,Vif inh,S100A4 inh HTS,rRNA inh HTS,FN deposit inh,Env fusion inh,miR-122 sensor
CN(CC(=O)Nc1ccc(Cl)c(C(F)(F)F)c1)C(=O)C1(c2ccccc2)CC1,-1,1,-27,-10,56*,-1
CN(C)S(=O)(=O)N1CCN(CC(O)COc2ccc3cc(Br)ccc3c2)CC1 (stereo not given),-20,.,.,.,.,-4
Cc1ccc(Cc2cc(-c3ccc(C)cc3)n[nH]c2=O)cc1,7,26,5,3,4,-4
CNC[C@@H]1Oc2ncc(C#CC3CCCCC3)cc2C(=O)N([C@@H](C)CO)C[C@@H]1C,.,.,6,-5,-1[16.7 µM],-3[16.7 µM]
COc1cccc(NC(C)(C)c2nnnn2-c2c(C)cccc2C)c1,.,0,-24*,1,14,-4
O=C(NNC(=O)c1cc2ccccc2oc1=O)c1ccccc1,79*,-3,1,-7,-32,.
C[C@@H]1CCCCO[C@H](CN(C)C(=O)Nc2ccc3c(c2)OCO3)[C@@H](C)CN([C@H](C)CO)C(=O)c2cc(NC(=O)C3CCCCC3)ccc2O1,.,2,-4,.,-8[16.7 µM],8[16.7 µM]
CCCc1[nH]n(-c2nc3ccccc3s2)c(=O)c1C=NCCCN(CC)CC,-1,-6,-22*,-5,-11,6
CCN(CC(=O)Nc1ccccc1OC)CC(=O)Nc1ccccc1C(F)(F)F,2,-3,6,.,4,.
O=C(Nc1cccc([N+](=O)[O-])c1)Nc1cccc([N+](=O)[O-])c1,-17,-9,-18*,7,12,.
C[C@@H]1CN([C@@H](C)CO)C(=O)c2cc(NC(=O)Nc3ccc(F)cc3)ccc2O[C@@H](C)CCCCO[C@H]1CN(C)C(=O)CCCN(C)C,.,-2,3,.,17[16.7 µM],16[16.7 µM]
O=C(O)[C@@H]1[C@@H](CO)[C@@H]2Cn3c(ccc(/C=C/c4ccccc4)c3=O)[C@@H]2N1C(=O)C1CCCC1,.,110*,0,.,-55[16.7 µM],.
CCOc1ccc(NC(=O)CNC(=O)c2nn(-c3ccc(OC)c(OC)c3)c(=O)c3ccccc23)cc1,-10,-2,0,-8,12,.
S=C(NCc1ccco1)Nc1ccc(Br)cc1Cl,16,-1,-37*,-10,-23,32
COc1ccc2c3c(n(C)c2c1)[C@@H](CO)NCC31CCN(C(=O)CC2CC2)CC1,.,.,2,.,.,.
CC(C)(C)OC(=O)N1CCC(c2c(C(=O)NCC3CCN(C4CCCC4)C3)cnn2-c2ccc(F)cc2)CC1 (stereo not given),60*,-10,-7,2,4,-5
CN(C)C(=O)c1ccc(-c2ccc([C@@H]3[C@H]4CN(C(=O)C5CCC5)CCCCN4[C@H]3CO)cc2)cc1,.,-3,.,.,.,-28[16.7 µM]
Cc1cc(C)c(C)c(S(=O)(=O)N2CCCCC2C(=O)O)c1C (stereo not given),55*,-1,-4,0,23,7
CC1(C(=O)NS(=O)(=O)c2cccc(F)c2)CCN1C(=O)c1ccccc1CCc1ccccc1 (stereo not given),-12,3,-1,0,7,0
CC(=O)N1[C@H](CO)[C@H](c2ccccc2)C12CN(C(=O)c1ccccc1)C2,.,-2,0,.,.,.
